Source: PubChem BioAssay
This is one part of a sample in which hits are shown more often than they occur.
GASC1 inh – inhibitors of human demethylase GASC-1 KDM4C; Q9H3R0; GST-KDM4C 2-372, H3K9me3 peptide, LANCE TR-FRET; actives 0.15% (n = 96,000); inhibition, % at 12.5 µM; AID 720574;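 active means mean replicate inhibition above about 25%, with at least 55% of replicates also reaching it, limit read from the data, passing the limit was not always enough; inconclusive means only one of those two conditions met; inactive means neither condition met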
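Test system – GST-tagged GASC-1 (JMJD2C) catalytic fragment, aa 2-372 · Medium – HEPES buffer, pH 7.5, plus ascorbate · Reagent – H3K9me3 peptide with Fe(II)/2OG · Compound – one test concentration per compound · Timing – 30 min reaction, 60 min detection, RT · Technique – TR-FRET with Eu antibody and ULight streptavidin, EDTA stop · Read-out basis – inhibition from TR-FRET ratio decrease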
IDH1 mut inh – IDH1 R132H (human) inhibition | IDH1 R132H reductase, diaphorase/resazurin fluorescence, 60 min | O75874 | actives 0.18% (n = 70,000) | inhibition, % at 10 µM; in the data active means inhibition above about 34%; inconclusive means no clear call, values can overlap the other calls; inactive means below about 11%;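 further: 0% = DMSO and 100% = no enzyme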
Target sequence (O75874 whole entry R132H): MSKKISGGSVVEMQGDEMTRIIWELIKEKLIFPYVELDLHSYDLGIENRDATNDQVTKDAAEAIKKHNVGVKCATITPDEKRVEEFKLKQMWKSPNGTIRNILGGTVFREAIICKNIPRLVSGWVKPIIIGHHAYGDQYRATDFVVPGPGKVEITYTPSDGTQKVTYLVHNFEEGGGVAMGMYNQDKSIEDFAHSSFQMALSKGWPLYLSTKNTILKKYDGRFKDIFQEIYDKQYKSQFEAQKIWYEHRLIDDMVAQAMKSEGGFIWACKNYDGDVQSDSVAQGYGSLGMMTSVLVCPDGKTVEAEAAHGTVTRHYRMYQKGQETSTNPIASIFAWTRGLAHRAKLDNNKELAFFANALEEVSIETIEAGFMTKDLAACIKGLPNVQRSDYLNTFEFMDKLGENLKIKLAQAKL
T cruzi growth-1 – blocks T. cruzi growth in NIH3T3 culture. T. cruzi beta-gal in NIH3T3, GalScreen luminescence, 90 h. inhibition, % at 8.34 µM. actives 5.9% (n = 77,000). AID 624255;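 active means mean inhibition above about 93%, with at least 55% of replicates each passing it, limit read from the data, passing the limit was not always enough; inconclusive means only one of those two conditions holds; inactive means neither condition holds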
T cruzi growth-2 – blocks T. cruzi growth in NIH3T3 host cells | shares compounds with T cruzi growth-1 | T. cruzi beta-gal in NIH3T3, GalScreen luminescence, 90 h | inhibition, % at 8.35 µM | actives 72% (n = 5,600) | AID 651739;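 active means mean replicate inhibition above about 95% and at least 55% of replicates individually reaching it, limit read from the data; inconclusive means only one of the two criteria is met; inactive means neither criterion is met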
T cruzi growth-3 – Trypanosoma cruzi proliferation inhibition; AID 651740; T. cruzi beta-gal in NIH3T3, GalScreen luminescence, 90 h; actives 21% (n = 5,600); inhibition, % at 2.09 µM; shares compounds with T cruzi growth-1;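 active means mean inhibition above about 95%, with at least 55% of replicates also reaching it, limit read from the data; inconclusive means meets just one of the two conditions; inactive means meets neither condition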;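 further: plate controls were neutral control median for no effect and positive control median for full effect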
NIH3T3 tox – cytotoxicity in mouse NIH/3T3 fibroblasts; shares compounds with T cruzi growth-1; NIH/3T3 viability, CellTiter-Glo ATP luminescence, 90 h; cytotoxicity (signal decrease), % at 8.35 µM; actives 14% (n = 5,600);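 active means mean signal decrease across replicates above about 35% based on untreated-well scatter, with enough replicates individually passing, limit read from the data; inconclusive means no rule stated though some were filed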;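 further: 0% = median of neutral control wells and 100% = median of positive control wells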
3T3 cytotox 2 – NIH/3T3 (mouse) viability loss; NIH/3T3 viability, CellTiter-Glo ATP luminescence, 90 h; actives 56% (n = 5,600); AID 651744; inhibition, % at 24.9 µM; shares compounds with T cruzi growth-1;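 active means mean loss of cell viability signal at or above a set limit, and enough replicates individually reaching it; inconclusive means meets only the mean limit or only the replicate share; inactive means meets neither condition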;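 further: 0% = median of neutral control wells and 100% = median of positive control wells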
* marks the source's active call; other numbers are inactive results; ? = inconclusive; . = no result shown.

SMILES	GASC1 inh	IDH1 mut inh	T cruzi growth-1	T cruzi growth-2	T cruzi growth-3	NIH3T3 tox	3T3 cytotox 2
Cc1ccc(Cl)c(OCC(=O)Nc2sc(C)c(C)c2C(N)=O)c1	.	0.0	.	.	.	.	.
O=C(NCCCN1CCOCC1)[C@H]1[C@H](CO)[C@H]2Cn3c(ccc(C4=CCCCC4)c3=O)[C@@H]1N2	-3.3	.	32.5	.	.	.	.
COc1ccc(S(=O)(=O)N(C)C[C@H]2Oc3cc(C#CC4CCCC4)ccc3S(=O)(=O)N([C@@H](C)CO)C[C@H]2C)cc1	-1.0	-0.1	46.6	.	.	.	.
CO[C@H](CN(C)C(=O)C1CCOCC1)[C@@H](C)CN(C(=O)Nc1ccc(C(F)(F)F)cc1)[C@H](C)CO	.	0.2	72.0	.	.	.	.
CCCC#Cc1ccc2c(c1)O[C@H](CN(C)C)[C@@H](C)CN([C@@H](C)CO)S2(=O)=O	0.1	-0.7	94.6	.	.	.	.
Cc1ccc(S(=O)(=O)Nc2cccc3c2O[C@@H](CN(C)CC2CCCCC2)[C@H](C)CN([C@H](C)CO)C3=O)cc1	3.4	.	23.3	.	.	.	.
CC=Cc1ccc2n(c1=O)C[C@H]1[C@H](CO)[C@@H](C(=O)NCCc3ccncc3)N(CCC(F)(F)F)[C@@H]21 (mixture of isomers)	2.6	.	41.2	.	.	.	.
C[C@@H]1CN([C@@H](C)CO)C(=O)c2cc(NS(C)(=O)=O)ccc2O[C@H]1CN(C)S(=O)(=O)c1ccccc1	1.0	1.2	39.7	.	.	.	.
Cc1ccc(S(=O)(=O)N(C)C[C@H]2Oc3c(NC(=O)Nc4ccc(C(F)(F)F)cc4)cccc3C(=O)N([C@H](C)CO)C[C@@H]2C)cc1	0.8	.	84.7	.	.	.	.
COc1ccc(-c2ccc3c(c2)[C@@H]2[C@@H](CCN2S(=O)(=O)C2=NC(C)C=N2)[C@H](CO)N3C)cc1 (stereo not given in full)	2.4	.	93.4	.	.	.	.
CC(C)C#Cc1ccc2c(c1)O[C@@H](CN(C)Cc1ccccc1)[C@H](C)CN([C@@H](C)CO)S2(=O)=O	-1.2	-0.7	88.2	.	.	.	.
CC(C)C#Cc1ccc2c(c1)O[C@H](CN(C)Cc1ccccn1)[C@@H](C)CN([C@@H](C)CO)S2(=O)=O	.	.	?	107.3*	79.2	0.2	78.2*
O=C(NC1CCCC1)N1CCCCN2[C@H](C1)[C@H](c1ccc(-c3ccccc3)cc1)[C@@H]2CO	-1.0	.	79.6	.	.	.	.
C[C@H]1CCCCO[C@@H](CN(C)Cc2ccc3c(c2)OCO3)[C@@H](C)CN([C@@H](C)CO)C(=O)c2cc(N(C)C)ccc2O1	.	0.9	11.0	.	.	.	.
C/C=C/c1ccc([C@@H]2[C@H](CO)N(C(C)=O)[C@H]2CNC(=O)c2ccccc2)cc1	4.4	.	35.9	.	.	.	.
Cn1cnc(S(=O)(=O)N2CC[C@H]3[C@H](CO)Nc4ccc(-c5cccc(F)c5)cc4[C@H]32)c1	-0.9	.	110.1*	98.8*	29.9	-1.5	2.8
COc1ccc(NC(=O)Nc2ccc3c(c2)C(=O)N([C@@H](C)CO)C[C@@H](C)[C@@H](CN(C)S(=O)(=O)c2ccc(C)cc2)OCCCC[C@@H](C)O3)cc1	-2.7	-2.2	97.3*	103.8*	30.8	-24.4	-11.5
O=C(C[C@H]1CC[C@H]2[C@@H](COC[C@H](O)CN2C(=O)Nc2ccc(Cl)c(Cl)c2)O1)NCc1ccc(Cl)c(Cl)c1	0.0	.	97.0*	84.5	64.0	40.6*	105.4*
C[C@H]1CCCCO[C@H](CN(C)S(=O)(=O)c2cccs2)[C@@H](C)CN([C@@H](C)CO)C(=O)c2cc(NC(=O)Nc3ccc(F)cc3)ccc2O1	-0.9	.	97.2*	103.8*	38.8	23.8	5.7
COCC#Cc1cnc2c(c1)C(=O)N([C@H](C)CO)C[C@@H](C)[C@H](CN(C)Cc1ccc(-c3ccccc3)cc1)O2	0.3	-10.5	118.5*	108.2*	39.4	20.2	102.4*
CNC[C@H]1OCCCC[C@H](C)Oc2ccc(NS(=O)(=O)c3ccccc3)cc2C(=O)N([C@H](C)CO)C[C@@H]1C	-0.1	2.9	-24.3	.	.	.	.
